Series [1] is described as follows: Half life in male CD1 mouse at 10 mg/kg, po measured upto 24 hrs. It is filed as ADME, organism-based. Conditions: in vivo.
The nature of series [2]: Volume of distribution at steady state in male CD1 mouse at 3 mg/kg, iv measured upto 24 hrs. It is filed as ADME, organism-based. Conditions: in vivo. A digest of the protocol:
(§1)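 Male CD1 mice, n = 3 per group, dosed IV at 3 mg/kg or PO at 10 mg/kg in 10% DMSO/50% PEG400/40% of 20% HP-β-CD in water. Samples below the limit of quantitation excluded from parameters and mean concentrations.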

Series [3] is described as follows: Toxicity in female Swiss Webster mouse infected with Plasmodium berghei assessed as drug tolerance at 20 mg/kg, […]. It is filed as organism-based. Conditions: in vivo, po.
The subject of series [4] is Plasmodium berghei. The experiment in a line: Antiplasmodial activity against Plasmodium berghei infected in female Swiss Webster mouse model assessed as survival at 20 mg/kg, po administered once daily for 1 day.
A short description of series [5]: Clearance in male CD1 mouse at 3 mg/kg, iv measured upto 24 hrs. It is filed as ADME, organism-based. Conditions: in vivo. Summed up: as §1
The nature of series [6]: AUClast in male CD1 mouse at 10 mg/kg, po measured upto 24 hrs. It is filed as ADME, organism-based. Conditions: in vivo. A digest of the protocol: as §1
Series [7] is described as follows: Toxicity in female Swiss Webster mouse infected with Plasmodium berghei assessed as drug tolerance at 10 mg/kg, po administered once daily for 2 days and measured upto 30 days. Conditions: in vivo, 720 h, time 30 day. It is filed as organism-based. A digest of the protocol: (§2)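 Female Swiss Webster mice (~20 g) infected ip with 10^6 P. berghei-infected erythrocytes from a donor mouse. Dosing by oral gavage once daily for 1–2 days starting 1 h post-inoculation, in 10% DMSO/50% PEG400/40% of 20% HP-β-CD in water. Five mice per arm. Daily Giemsa smears from day 7, counting infected cells per 1000 erythrocytes. Body weight tracked. Euthanasia at >50% parasitemia or >15% weight loss. Followed to day 30; cure means no parasitemia at day 30. Survival reported as the day of the longest-surviving mouse.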

Series [8] in a line: Solubility of the compound in PBS buffer at pH 7.4. It is filed as physicochemical.
Series [9] in a line: Metabolic stability in human liver microsomes assessed as intrinsic clearance. Conditions: for microsomal CLint: liver microsomes, read-out: CLH; for microsomal intrinsic clearance: microsomes. It is filed as ADME, Microsome. (In general: Liver microsomes are a subcellular fraction often used to study metabolism.)
Series [10] relates to Plasmodium berghei. The experiment in a line: Antiplasmodial activity against Plasmodium berghei infected in female Swiss Webster mouse model assessed as reduction in parasitemia at 20 mg/kg, po administered once daily for 2 days and measured upto 30 days by giemsa staining based microscopic analysis. It is filed as functional, organism-based. Conditions: time 30.0 day. A digest of the protocol: as §2

Series [11] deals with Plasmodium berghei. Nature of the series: Antiplasmodial activity against Plasmodium berghei infected in female Swiss Webster mouse model assessed as survival at 10 mg/kg, po administered once daily for 2 days and measured upto 30 days. It is filed as functional. Conditions: time 30 day. A digest of the protocol:
as §2

Series [12] is described as follows: Oral bioavailability in male CD1 mouse at 10 mg/kg measured upto 24 hrs. It is filed as ADME, organism-based. Conditions: in vivo. Summed up: as §1
In a further series the test system is Plasmodium falciparum. Nature of the series: Antiplasmodial activity against Plasmodium falciparum W2 infected in human erythrocytes assessed as inhibition of parasitic growth incubated for 72 hrs by YOYO-1 staining based FACScalibur flow cytometry analysis. It is filed as functional, organism-based. Conditions: W2, Erythrocyte. Summed up:
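P. falciparum W2 grown at 2% hematocrit in RPMI 1640 with 0.5% AlbuMAX II, 0.1 mM hypoxanthine and 25 mM HEPES pH 7.4, at 37 °C under 5% O2/5% CO2/90% N2. Twelve concentrations (3-fold steps, 10 μM to 0.06 nM) or DMSO, 72 h. Cells fixed in 2% formaldehyde, permeabilized, stained with 25 nM YOYO-1 (≥24 h, 4 °C). Parasitemia by flow cytometry on 5 × 10^4 cells. IC50 from 3 replicates.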
On the technique in general: In flow cytometry, cells or beads pass a laser one at a time.

Series [13] can be described thus: Oral bioavailability in rat at 17.4 mg/kg by LC-MS analysis. It is filed as ADME, organism-based. Conditions: in vivo.
In series [14] the test system is Plasmodium berghei. The experiment in a line: Antiplasmodial activity against Plasmodium berghei infected in female Swiss Webster mouse model assessed as cure rate at 40 mg/kg, po measured upto 30 days relative to control. It is filed as functional. Conditions: time <= 30 day.
Series [15] in a line: Solubility of the compound in PBS buffer at pH 7.4 at 2 mg/ml incubated for 5 to 6 hrs by LC-MS analysis. Conditions: time 5-6 hrs. It is filed as physicochemical.
Series [16] deals with Plasmodium berghei. The experiment in a line: Antiplasmodial activity Plasmodium berghei ANKA infected in female NMRI mouse model assessed as cure rate at 10 mg/kg, po administered as three consecutive dose daily for 24 to 72 hrs post infection by giemsa staining based microscopy analysis relative to control. It is filed as functional. Conditions: time 24-72 hrs.
For series [17], the system named is Plasmodium berghei. Nature of the series: Antiplasmodial activity against Plasmodium berghei infected in female Swiss Webster mouse model assessed as reduction in parasitemia at 20 mg/kg, po administered as a single dose and monitored for 30 days by giemsa staining based microscopic analysis. Conditions: time 30.0 day.
Series [18] deals with Plasmodium berghei. Nature of the series: Antiplasmodial activity against Plasmodium berghei infected in female Swiss Webster mouse model assessed as survival at 20 mg/kg, po […]. It is filed as functional. A digest of the protocol:
as §2

Series [19] deals with Plasmodium berghei. Nature of the series: Antiplasmodial activity against Plasmodium berghei infected in female Swiss Webster mouse model assessed as survival at 50 mg/kg, […]. It is filed as functional. Conditions: route po. A digest of the protocol:
as §2

Series [20] is described as follows: Toxicity in female Swiss Webster mouse infected with Plasmodium berghei assessed as drug tolerance at 50 mg/kg, […]. It is filed as organism-based. Conditions: in vivo, po. A digest of the protocol: as §2
In series [21] the test system is Plasmodium berghei. The experiment in a line: Antiplasmodial activity against Plasmodium berghei infected in female Swiss Webster mouse model assessed as survival at 4 mg/kg, po administered once daily for 2 days and measured upto 30 days. It is filed as functional. Conditions: time 30 day. Summed up:
as §2

A short description of series [22]: Toxicity in female Swiss Webster mouse infected with Plasmodium berghei assessed as drug tolerance at 4 mg/kg, po administered once daily for 2 days and measured upto 30 days. It is filed as organism-based. Conditions: in vivo, 720 h, time 30 day. A digest of the protocol:
as §2

Converted amounts (≈) assume the structure as drawn. The source made the active and inactive calls. No cut-off for these calls is given here.

In general, Vdss refers to a proportionality between amount in the body and measured concentration, not a real space. Higher therefore signals extensive tissue distribution. Broadly, the solubility (kinetic) is solubility judged after dilution from a stock solution rather than from solid. On to `CC(C)(N)CNC(=O)O[C@H]1CCC[C@@]2(C1)OOC1(O2)C2CC3CC(C2)CC1C3` (some centres undefined), for which the t1/2 in series [1] was found to be 1.44 h. The compound further yielded a distribution volume (Vdss) in series [2] of 2.5 L/kg. The Activity result in series [3] and in series [7] was “Non-Toxic” each time. The Survival is 20 days in the series on Plasmodium berghei [4] and 30 days in the series on Plasmodium berghei [11]. The CL in [5] worked out at 77 mL/min/kg. This compound yielded an AUClast in [6] of 818 ng·h/mL. Also, the solubility (kinetic) in [8] stood at 174 µM (≈ 68.6 µg/mL). Moreover, in series [9], the microsomal CLint is < 11.5 µL/min/mg. Also, the result with Plasmodium berghei [10] was Active. In series [12], this compound came in with an F of 38.9%.

One may read the EC50 as the concentration that produces a half-maximal response. As for `NC1(CNC(=O)O[C@@H]2CCC[C@]3(C2)OOC2(O3)C3CC4CC(C3)CC2C4)CC1` (some centres undefined), in the series with Plasmodium falciparum, the EC50 is 1.5 nM. Besides, in series [9], the microsomal CLint amounted to 41.7 µL/min/mg.

For orientation: bioavailability means dose-corrected exposure relative to a reference, in per cent. Read a low bioavailability as little systemic uptake. What is called solubility is the concentration that dissolves in the medium under given conditions. Lower therefore signals a poorly soluble substance. Compound `CC(C)(N)CNC(=O)C[C@H]1CC[C@]2(CC1)OO[C@]1(O2)C2CC3CC(C2)CC1C3` returned a bioavailability in [13] of 35%. Also, the results for the Activity (in the series on Plasmodium berghei [14]; in [7]; in the series on Plasmodium berghei [16]) were 100%, “Non-Toxic” and 67%, respectively. In [15], this compound returned a solubility of 504 µM (≈ 198 µg/mL). In addition, in series [9], the microsomal CLint was < 7 µL/min/mg. Moreover, in the series on Plasmodium berghei [11], the Survival stood at 14 days.

Consider `c1cc([C@H]2CC[C@]3(CC2)OO[C@]2(O3)C3CC4CC(C3)CC2C4)ccc1OCCN1CCOCC1`, for which the outcome in the series on Plasmodium berghei [17] was Active. Moreover, in the series with Plasmodium berghei [4], the Survival worked out at 30 days. Further, the solubility in series [15] came out at 0.181 µM (≈ 0.085 µg/mL).

`NCCC1CCN(C(=O)O[C@@H]2CCC[C@]3(C2)OOC2(O3)C3CC4CC(C3)CC2C4)CC1` (some centres undefined): in the series with Plasmodium berghei [14], the Activity turned out to be 20%.

For `N[C@@H]1CCN(C(=O)O[C@@H]2CCC[C@]3(C2)OOC2(O3)C3CC4CC(C3)CC2C4)C1` (some centres undefined), the Activity in the series on Plasmodium berghei [14] was 20%. The same compound registered a solubility (kinetic) in [8] of 167 µM (≈ 65.5 µg/mL). For the same compound, the microsomal intrinsic clearance in series [9] was 45.8 µL/min/mg.

As to “(S,S)-dispiro[adamantane-2,3'-[1,2,4]trioxolane-5',1''-cyclohexan]-3''-yl-piperidine-1-carboxylate”, in the series on Plasmodium berghei [18], the Survival came out at 7 days.

In [1], `NCCNC(=O)O[C@H]1CCC[C@@]2(C1)OOC1(O2)C2CC3CC(C2)CC1C3` (some centres undefined) registered a t1/2 of 1.66 h. This compound registered a distribution volume (Vdss) in series [2] of 2.33 L/kg. In series [5], the CL was determined as 66 mL/min/kg. Also, the AUClast in [6] came to 1038 ng·h/mL. The Activity result in [7] was “Non-Toxic”. The solubility (kinetic) in series [8] stood at 144 µM (≈ 52.8 µg/mL). Further, the microsomal intrinsic clearance in [9] is 23.1 µL/min/mg. In addition, in the series with Plasmodium berghei [10], the outcome was Active. For the same compound, the Survival in the series with Plasmodium berghei [11] came out at 30 days. The F in series [12] is 43.1%.

With `CC(C)(N)CNC(=O)O[C@@H]1CCC[C@]2(C1)OOC1(O2)C2CC3CC(C2)CC1C3` (some centres undefined), the t1/2 in series [1] worked out at 2.09 h. The same compound gave a volume of distribution (Vdss) in series [2] of 2.79 L/kg. In addition, the Activity result in series [3] is reported as “Non-Toxic”. In addition, the Survival in the series on Plasmodium berghei [4] is 12 days. In addition, in series [5], the CL is 108 mL/min/kg. The compound also came in with an AUClast in series [6] of 555 ng·h/mL. The microsomal CLint in series [9] came to 12.8 µL/min/mg. This compound showed a F in [12] of 39.3%.

Turning to `NCC1CCN(C(=O)O[C@@H]2CCC[C@]3(C2)OOC2(O3)C3CC4CC(C3)CC2C4)CC1` (some centres undefined), the Activity in the series with Plasmodium berghei [14] amounted to 20%.

Take `NC1CCN(C(=O)O[C@@H]2CCC[C@]3(C2)OOC2(O3)C3CC4CC(C3)CC2C4)CC1` (some centres undefined): the Survival was determined as 12 days in the series with Plasmodium berghei [19], 11 days in the series with Plasmodium berghei [4], 11 days in the series with Plasmodium berghei [21] and 12 days in the series with Plasmodium berghei [11]. Further, the Activity result is recorded as “Non-Toxic” in [20]; “Non-Toxic” in series [3]; 20% in the series on Plasmodium berghei [14]; “Non-Toxic” in series [7]; “Non-Toxic” in series [22]. The compound further yielded a solubility (kinetic) in series [8] of 145 µM (≈ 58.9 µg/mL).

In the case of `NC1(CNC(=O)O[C@H]2CCC[C@@]3(C2)OOC2(O3)C3CC4CC(C3)CC2C4)CC1` (some centres undefined), the Activity entry in [3] and in series [7] was “Non-Toxic” each time. Besides, the Survival in the series with Plasmodium berghei [4] and with Plasmodium berghei [11] was 11 days each time. Further, the solubility (kinetic) in [8] was found to be 143 µM (≈ 56.1 µg/mL). Also, in series [9], the microsomal intrinsic clearance is 37.4 µL/min/mg.

Source of the values: ChEMBL document CHEMBL6071188, “Synthesis and In Vivo Profiling of Desymmetrized Antimalarial Trioxolanes with Diverse Carbamate Side Chains” (ACS Med Chem Lett, 2024).
